Reference: ChEMBL document CHEMBL1156269, “Biological and biophysical properties of the histone deacetylase inhibitor suberoylanilide hydroxamic acid are affected by the presence of short alkyl groups on the phenyl ring” (J Med Chem, 2010)
Active and inactive are the calls of the source. The calls are words filed in the database; no cut-off is given here.

System: Caco-2
Assay: Induction of P21WAF1 gene expression in human Caco-2 cells at 5 uM after 24 hrs by Western blotting
Type: functional, cell-based
Summary of the method: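 Caco-2 cells were plated at 3×10⁵/well one day before treatment, then exposed for 24 h at 1 or 5 μM. Cells were scraped into PBS and protein was quantified. Equal protein was run on 12% SDS-PAGE and transferred to nitrocellulose. Blots were probed with mouse anti-p21 (1/1000, milk buffer) and an HRP secondary, with chemiluminescent detection; actin served as loading check.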

Question: Which Activity does the source give for O=C(CCCCCCC(=O)Nc1ccccc1)NO here?
Answer: Its Activity is “inactive”.
